The list is not random: actives were taken first. Their share in the collection is about 2.7%.
HIV Env fusion: inhibitors of HIV Env-mediated cell fusion. HeLa-JRFL Env/CEM21 cell fusion, luciferase. inhibition, % at 12.3 µM. actives 1.1% (n = 360,000). AID 651610;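 active means mean replicate inhibition score of at least 50 and every replicate individually at or above 50; inconclusive means only one of the two criteria met; inactive means mean below 50 and not all replicates reaching 50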
E-sel inducer: E-selectin induction on HUVECs; activation, % at 7.58 µM; HUVEC E-selectin immunofluorescence imaging; normalized: neutral wells 0, TNF-alpha wells 100; P16581; actives 0.37% (n = 260,000);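 active means mean E-selectin-positive cell signal at least 10% of the positive control, reached in at least 60% of replicates, without over 20% cell loss; inconclusive means no rule given, readout overlaps actives, possibly toxicity-flagged; inactive means the rest, including those meeting only one limit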
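Read-out basis: % PE-positive cells; Test system: HUVEC primary endothelial cells; Technique: immunofluorescence imaging; Dosing: single-point compound dose.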
F508del corr: CFTR F508del correction in bronchial cells; actives 0.36% (n = 350,000); CFBE cells, YFP halide quenching; stimulated with forskolin plus potentiator P3; % fluorescence drop versus neutral controls; activity (quench increase), % at 7.58 µM; AID 720511;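 active means mean added fluorescence quench of at least 8% versus neutral control, with both replicates also reaching 8%; inconclusive means only one of the mean or replicate conditions met; inactive means mean below 8% and not both replicates reaching 8%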;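 further: cells transiently co-express mutant CFTR-F508del with the halide-sensitive YFP; corrector assay measuring rescue of mutant channel to the surface after 24 h compound exposure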
FGF22 binding: binders of recombinant human FGF22 by thermal shift. activity (Tm shift, normalised), % at 9.99 µM. SYPRO orange fluorescence; percent of sucrose octasulfate shift, DMSO zero. actives 1.5% (n = 340,000);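 active means mean Tm shift, scaled 0 neutral to 100 positive control, at about 1.3% or above, every replicate too, limit read from the data; inconclusive means no clear call, values can overlap the other calls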
Target sequence (Q9HCT0 whole entry, looked up): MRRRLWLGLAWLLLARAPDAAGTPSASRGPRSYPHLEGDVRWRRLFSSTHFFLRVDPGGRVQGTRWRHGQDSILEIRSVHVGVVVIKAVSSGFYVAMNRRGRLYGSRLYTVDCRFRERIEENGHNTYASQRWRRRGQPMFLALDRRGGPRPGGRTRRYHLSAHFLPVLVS
S100A4 inh HTS: inhibitors of human S100A4 binding to myosin IIA peptide. P26447. S100A4/TAMRA-MyoIIA peptide fluorescence polarization. inhibition, % at 10.7 µM. actives 0.14% (n = 360,000). AID 652163;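 active means mean inhibition of at least 70% across replicates, with every replicate also reaching that level; inconclusive means mean inhibition reaches 70% but some replicates fall short; inactive means mean inhibition below 70%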
Target sequence (P26447 whole entry, looked up): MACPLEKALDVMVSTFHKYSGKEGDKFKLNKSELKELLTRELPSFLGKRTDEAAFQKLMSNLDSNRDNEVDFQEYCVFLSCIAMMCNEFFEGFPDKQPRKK
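Material: S100A4 monomer protein / Buffer or medium: 50 mM HEPES pH 7.2, 10 mM CaCl2, 100 mM KCl / Times: 5 min incubation before reading / Benchmarks: neutral control DMSO, positive control TFP / Reagent: labelled myosin peptide probe, 5 nM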
Numbers stand for hits; - = inactive; ? = inconclusive; . = no result shown; [ ] = another dose, or the depositor's remark.

SMILES	HIV Env fusion	E-sel inducer	F508del corr	FGF22 binding	S100A4 inh HTS
C[C@H](CO)N1C[C@H](C)[C@H](CN(C)CC2CC2)OCCCC[C@H](C)Oc2ccc(NC(=O)Nc3ccccc3)cc2C1=O	-	-	-	-	-
CC=Cc1ccc2n(c1=O)C[C@H]1[C@H](CO)[C@@H](C(=O)NCC3CC3)N(CCC)[C@@H]21 (mixture of isomers)	.	-	-	.	-
CCC(C(=O)c1ccccc1)N(C(=O)c1ccccc1Cl)N1C(=O)C2C3C=CC(C3)C2C1=O (stereo not given)	109	.	.	.	.
CC(C)C[C@H]1CN([C@@H](Cc2ccc(O)cc2)CN2CCC[C@H]2CN2C(=O)C(=O)NC[C@@H]2Cc2ccc(O)cc2)C(=O)C(=O)N1CCc1ccccc1	60	.	-	-	-
C[C@@H]1CCCCO[C@H](CN(C)C(=O)C2CCCCC2)[C@H](C)CN([C@@H](C)CO)C(=O)c2cc(NC(=O)Nc3ccc(C(F)(F)F)cc3)ccc2O1	-	-	-	-	-
Cc1ccc(N(C)c2nc(N)nc(N)c2N=O)cc1	-	-	9.9	-	191
COc1cc2c3nnc(-c4ccc(F)cc4)c-3cn(Cc3cccc(C)c3)c2cc1OC	-	-	-	-	-
CCOC(=O)c1ccc(N2C(=O)C3CC=CCC3C2=O)cc1 (stereo not given)	.	.	.	.	-
COc1cccc(NC(=O)N2C[C@H](O)COC[C@@H]3O[C@@H](CC(=O)NCc4ccccc4F)CC[C@H]32)c1	.	-	-	-	.
CC(=O)O[C@H]1C(=O)[C@@]2(C)[C@H]([C@H](OC(=O)c3ccccc3)[C@]3(O)C[C@H](OC(=O)[C@H](O)[C@@H](NC(=O)c4ccccc4)c4ccccc4)C(C)=C1C3(C)C)[C@]1(OC(C)=O)CO[C@@H]1C[C@@H]2O	-	-	-	-	-
O=C(C[C@H]1CC[C@H]2[C@@H](COC[C@@H](O)CN2C(=O)Nc2ccc(Cl)c(Cl)c2)O1)NCc1ccc(Cl)c(Cl)c1	.	-	-	1.3	-
Cc1ccccc1C1NC(=S)NC2=C1C(=O)CC(C)(C)C2 (stereo not given)	-	-	-	43.3	-
COCC(=O)N1C[C@@H](C)[C@H](OC)CN(C)C(=O)c2cc(NC(=O)NC(C)C)ccc2OC[C@H]1C	-	-	-	-	-
C[C@H](CO)N1C[C@H](C)[C@H](CN(C)C(=O)Nc2ccc(C(F)(F)F)cc2)Oc2ccc(NC(=O)Cn3cnnn3)cc2C1=O	.	-	-	-	-
CC1(C)Cc2c(ccc3ccccc23)C(=O)N1	79.7	.	.	.	.
Cc1[nH]n(-c2cccc3ccccc23)c(=O)c1/C=N/NC(=O)c1cccc([N+](=O)[O-])c1	59	-	-	.	.
CC(=O)NCC1CCCN(Cc2cn(-c3ccccc3)nc2-c2ccc3c(c2)OCO3)C1 (stereo not given)	-	-	-	-	-
CCOCC(=O)NC1CCc2cc(OC)c(OC)c(OC)c2-c2ccc(SC)c(=O)cc21 (stereo not given)	.	-	-	43	-
CC(=O)NNC(=O)c1[nH]c2ccc(Cl)cc2c1-c1ccccc1	-	.	-	-	-
CCC(C(=O)Nc1cc(Cl)ccc1OC)c1ccccc1 (stereo not given)	-	.	-	43	-
C[C@@H]1CN([C@H](C)CO)S(=O)(=O)c2ccc(/C=C/c3ccccc3)cc2O[C@H]1CN(C)C(=O)NC1CCCCC1	.	.	9.6	-	-
NC(=O)CSc1nccn1Cc1ccccc1	-	-	-	43	-
Cc1ccc(-c2nc(CSCC(=O)Nc3cc(C)on3)c(C)o2)cc1	-	-	8.4	-	-
CN(Cc1ccc(F)cc1)C(=O)c1cc(COc2ccc(-n3cncn3)cc2)on1	62	-	-	-	-
Cc1cc(C)nc(/N=C(\N)Nc2ccc(S(=O)(=O)Nc3nccc(C)n3)cc2)n1	-	.	-	43	-
SMILES	HIV Env fusion	E-sel inducer	F508del corr	FGF22 binding	S100A4 inh HTS
Cc1cc2ccccc2n1CCNC(=O)c1ccc(S(=O)(=O)N2CCCCC2)cc1	.	93	-	-	124
O=S(=O)(NC[C@H]1CC[C@@H]2[C@@H](CN2Cc2cccc(-c3ccccn3)c2)O1)c1ccccc1	-	.	-	.	-
O=C(NCc1ccccc1)N[C@@H](Cc1ccccc1)C(=O)O	-	.	.	.	.
COc1ccccc1N1CCN(C(=O)CCN2C(=O)c3cccc4cccc(c34)C2=O)CC1	-	.	-	45	-
CC1(Cc2ccccc2C#N)C(=O)Nc2ccc(-c3ccccc3)cc21 (stereo not given)	.	-	-	-	-
COc1ccc(-c2ccc3n(c2=O)C[C@H]2[C@H](CO)[C@@H](C(=O)N(C)C)[C@@H]3N2C(=O)c2cnccn2)cc1	-	-	.	.	.
O=C(O)CCc1ccc(-c2cccs2)n1CC(=O)Nc1ccccc1C(F)(F)F	-	-	-	43.4	-
COCC(=O)N(C)C[C@@H]1Oc2ncc(C#C[C@@H](C)O)cc2C(=O)N([C@H](C)CO)C[C@@H]1C	-	-	-	-	-
CO[C@H]1CN(C)C(=O)c2cc(NS(=O)(=O)c3ccc(C)cc3)ccc2OC[C@@H](C)NC[C@H]1C	-	-	-	-	-
Cc1ccc(SCC(=O)N2N=CCC2c2ccccc2)cc1 (stereo not given)	-	-	-	44	-
CCC(C)C1NC(=S)N(C2CCCCC2)C1=O (stereo not given)	-	.	.	.	.
NNC(=O)c1ccc(CN2C(=O)c3cccc4cccc2c34)cc1	-	.	-	43.8	-
Cc1cc([N+](=O)[O-])nn1CC(=O)N1CCOCC1	-	-	-	-	-
C[C@@H]1CN([C@@H](C)CO)C(=O)c2cccc(NS(=O)(=O)c3ccc(F)cc3)c2O[C@@H]1CN(C)Cc1ccc(C(F)(F)F)cc1	58[16.7 µM]	-	-	-	-
CCN(CC)S(=O)(=O)c1ccc(OC)c(NC(=O)c2cc([N+](=O)[O-])ccc2N2CCOCC2)c1	66.5	-	-	-	-
O=C(NC(=O)c1ccccc1F)OCc1ccc(Cl)cc1Cl	-	.	-	-	-
COc1ccc(S(=O)(=O)Nc2ccc3c(c2)C(=O)N([C@H](C)CO)C[C@H](C)[C@H](CN(C)S(=O)(=O)c2ccc(Cl)cc2)OCCCC[C@H](C)O3)cc1	-	-	-	.	-
C/C=C/c1ccc([C@@H]2[C@H](CO)N(S(C)(=O)=O)C23CN(C(=O)CC)C3)cc1	.	-	-	-	-
COc1ccc2cc(C=NS(=O)(=O)c3ccc(C)cc3)n(C)c2c1	59	-	-	.	.
S=C(NCc1ccccn1)Nc1ccccc1	-	.	-	44.0	-
C[C@H]1CN([C@@H](C)CO)C(=O)c2cc(NC(=O)Nc3ccc(C(F)(F)F)cc3)ccc2O[C@H]1CN(C)Cc1ccc(Oc2ccccc2)cc1	.	-	-	-	-
CCN1C(=O)Nc2cccc3cccc1c23	61.9	-	-	-	-
CCN(CC)CCN1CCn2c3c(c4cc(C)ccc42)CCCC31 (stereo not given)	-	.	-	43	-
C[C@H]1CN([C@@H](C)CO)S(=O)(=O)c2ccc(C#CC3CC3)cc2O[C@H]1CN(C)C(=O)c1ccncc1	-	-	-	-	-
CC1(C(=O)NCc2ccccc2)Cc2c(-c3ccc(C(N)=O)cc3)ccnc2O1 (stereo not given)	-	-	15	-	-
COC(=O)Cc1c(O)ccn(Cc2ccc(Cl)c(Cl)c2)c1=O	-	-	14	-	-
Cc1noc(NS(=O)(=O)c2ccc(NC(=O)/C=C/c3ccc(Br)cc3)cc2)c1C	-	-	-	-	-
C[C@@H]1CN([C@@H](C)CO)S(=O)(=O)c2ccc(C3=CCCC3)cc2O[C@H]1CN(C)S(C)(=O)=O	-	-	-	.	.
Cc1ccc(S(=O)(=O)N(C)C[C@@H]2Oc3cc(-c4cccc(F)c4)ccc3S(=O)(=O)N([C@@H](C)CO)C[C@@H]2C)cc1	-	-	-	-	-
CNC[C@@H]1Oc2ccc(NC(=O)Nc3cccc4ccccc34)cc2C(=O)N([C@H](C)CO)C[C@@H]1C	.	.	-	-	137

Bioassay records from PubChem.
